Measurements pooled from the literature.
Lines come from different studies, so protocols differ.
Target: AP2-associated protein kinase 1 (AAK1, Homo sapiens, UniProt Q2M2I8)

SMILES | assay | setting | remaining binding [%]
Cc1cnn2ncc(-c3ccnc(N(C)C)n3)c2c1 | binding | 1 µM | 91
O=C(c1ccc(Nc2ncc(Cl)c(-c3cc4ccccc4s3)n2)cc1)N1CCC(N2CCCC2)CC1 | binding, competition with immobilised ligand | 1 µM | 29
CC(=O)N1CCC(c2ccc(C(=O)NC(=N)N)cc2C(F)(F)F)CC1 | binding | 1 µM | 100
C=CC(=O)N1CCC(C(=O)NCC(=O)N2CCN(c3nc(-c4cnc(N)nc4C(F)F)nc(N4CCOCC4)n3)CC2)CC1 | binding, competition with immobilised ligand | 1 µM | 100
COc1cnc(Nc2cccc(S(N)(=O)=O)c2)nc1N1CCN(c2ccccc2)C(=O)C1 | binding, competition with immobilised ligand | 1 µM | 84
CN(CCCC(F)(F)F)c1nccc(-c2cnn3ncccc23)n1 | binding | 1 µM | 100
Cc1nccc(COC(=O)N2C[C@@H]3[C@@H](CNC(=O)c4ccc5[nH]nnc5c4)[C@@H]3C2)n1 | binding | 1 µM | 100
O=C(NCCCN1CCOCC1)c1ccc(Nc2ncc(Cl)c(-c3ccc(Cl)s3)n2)cc1 | binding, competition with immobilised ligand | 1 µM | 35
CN(C(=O)c1ccccc1)c1cc(N(C)c2ccc3c(c2)CCc2ccc(C(=O)NCCN4CCOCC4)cc2C3=O)ccc1F | binding | 1 µM | 100
CN(C)c1nccc(-c2cnc3ncccn23)n1 | binding | 1 µM | 88
CNC(=O)[C@@H]1CC[C@@H](n2c(-c3ccc4cnccc4c3)nc3ccc(C(=O)NCc4cccc(C(N)=O)c4)cc32)C1 | binding, competition with immobilised ligand | 1 µM | 93
O=C(Nc1c[nH]nc1C(=O)NC1CCNCC1)c1cc(F)cc(F)c1 | binding, competition with immobilised ligand | 1 µM | 100
CN(c1ccnc(CNc2nc(Nc3ccc4c(c3)CC(=O)N4)ncc2C(F)(F)F)n1)S(C)(=O)=O | binding | 1 µM | 27
C[C@H]1CCN(c2nccc(-c3cnn4ncccc34)n2)C1 | binding | 1 µM | 64
COc1ncc2cc3ccccc3nc2c1C#N | cell-free assay, competition with immobilised ligand | 5 µM | 96
N[C@H]1CCN(c2nccc(-c3cnn4ncccc34)n2)C1 | binding | 1 µM | 91
Cc1cnc(Nc2ccc(C(=O)N3CCC(N4CCCC4)CC3)cc2)nc1-c1cc2ccccc2s1 | binding, competition with immobilised ligand | 1 µM | 22
O=C(O)c1cc(-c2ccc(C3CCNCC3)cc2)c2ccc(-c3ccc(C(F)(F)F)cc3)cc2c1 | binding | 1 µM | 100
CC1CCCN1c1nccc(-c2cnn3ncccc23)n1 (stereo not shown) | binding | 1 µM | 100
C[C@@H](c1ccc(-n2cnc3c(N)ncnc32)cc1)N1CCc2nn(C)c(Cc3ccccc3)c2C1=O | binding, competition with immobilised ligand | 0.1 µM | 98
O=C(NCc1ncc(C(F)(F)F)cc1Cl)c1ccc2c(c1)C1(CCS(=O)(=O)CC1)[C@H](C1CC1)N2S(=O)(=O)c1ccc(F)cc1 | binding | 1 µM | 99
CN(C)c1ncc(F)c(-c2cnn3ncccc23)n1 | binding | 1 µM | 89
